Survivals, SER and EC50 data for twelve compounds are collected here from ChEMBL document CHEMBL1121970, “Potential radiosensitizing agents. 5. 2-Substituted benzimidazole derivatives” (1982).

The subject of assay [1] is CHO. Nature of the assay: Radiosensitizing activity against chinese hamster cells was determined in the presence of the sensitizer under nitrogen at a concentration of 1.0 mM. It is filed as functional, Cricetulus griseus. The method in brief:
(§1)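 V-79 Chinese hamster monolayers (exponentially growing, MEM with 15% fetal calf serum), about 200 cells per dish. Made hypoxic by purging sealed containers with 95% N2/5% CO2 for 1 h. Drug at maximum nontoxic concentration (1 mM or less) for 2 h at 37 °C. Cobalt-60 irradiation, 1400 rad, at room temperature. Medium replaced, colonies counted after 6 days; % survival.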

Assay [2] in a line: Sensitizer enhancement ratio was determined by dividing the Do value obtained from the control radiation survival curve by the Do value obtained from the radiation survival curve. It is filed as functional.
A further assay deals with V79. The experiment in a line: Inhibitory activity against hypoxic Chinese hamster cells(V-79) in culture by colony formation assay. It is filed as functional. As to conditions: Cricetulus griseus, read-out: ED50 (the source's name).
The subject of assay [3] is CHO. The experiment in a line: Radiosensitizing activity against chinese hamster cells was determined in the presence of the sensitizer under nitrogen at a concentration of 0.010 mM. It is filed as functional, Cricetulus griseus. Summed up: as §1
Assay [4] in a line: Sensitizer enhancement ratio(SER) was determined. It is filed as functional.

Turning to `COCC(O)Cn1c(C#N)nc2ccccc21` (stereo unspecified), the Survivals with CHO [1] amounted to 23%. Also, the SER in assay [2] is 1. Further, in the assay on V79, the EC50 is 1200 µM.

`COCC(O)Cn1c(C(F)(F)F)nc2ccccc21` (stereo unspecified): in the assay on CHO [1], the Survivals is reported as 22%. In assay [2], the SER amounted to 1.1. For the same compound, the EC50 in the assay on V79 was > 5000 µM.

Regarding `COCC(O)Cn1c(S(C)(=O)=O)nc2ccccc21` (stereo unspecified), the Survivals in the assay on CHO [1] turned out to be 25.8%. In addition, the SER in assay [2] was found to be 1. Also, the EC50 in the assay on V79 turned out to be 3200 µM.

On to `COCC(O)Cn1c(C(C)=O)nc2cc([N+](=O)[O-])ccc21` (stereo unspecified), for which the Survivals with CHO [1] stood at 11.3%. Besides, the SER in assay [2] was 1.2. The EC50 in the assay with V79 is > 5000 µM.

With `CCOC(=O)Cn1c([N+](=O)[O-])nc2ccccc21`, the Survivals in the assay on CHO [1] stood at 2.7%. For the same compound, the SER in assay [2] stood at 2.3. The EC50 in the assay on V79 worked out at 300 µM.

For `COCC(O)Cn1c([N+](=O)[O-])nc2ccccc21` (stereo unspecified), the Survivals in the assay with CHO [1] is on record as 9.4%. Moreover, the SER in assay [2] came out at 2. For the same compound, the EC50 with V79 came out at 4800 µM.

As to `COCC(O)Cn1c(C(F)(F)F)nc2ccc([N+](=O)[O-])cc21` (stereo unspecified), the Survivals in the assay on CHO [1] is given as 17.6%. The SER in assay [2] amounted to 1.2. Besides, in the assay with V79, the EC50 turned out to be 3000 µM.

In the case of `COCC(O)Cn1c(C(F)(F)F)nc2cc([N+](=O)[O-])ccc21` (stereo unspecified), in the assay with CHO [1], the Survivals turned out to be 13.8%. In addition, the SER in assay [2] is 1.4. In addition, in the assay on V79, the EC50 was > 5000 µM.

Consider `CCOC(=O)Cn1c([N+](=O)[O-])nc2ccc([N+](=O)[O-])cc21`, for which the Survivals in the assay with CHO [3] stood at 22.9%. In the assay with V79, the EC50 was 6 µM. In assay [4], the SER stood at 1.

For the compound `COCC(O)Cn1c(C(N)=O)nc2ccccc21` (stereo unspecified), the Survivals with CHO [1] was found to be 21%. Besides, the SER in assay [2] was determined as 1.1. In the assay on V79, the EC50 was > 5000 µM.

In the case of `COCC(O)Cn1c(C(C)=O)nc2ccccc21` (stereo unspecified), the Survivals in the assay with CHO [1] was found to be 23%. The SER in assay [2] worked out at 1. The EC50 with V79 was > 5000 µM.

Take `CCOC(=O)Cn1c([N+](=O)[O-])nc2cc([N+](=O)[O-])ccc21`: the Survivals with CHO [1] worked out at 26.7%. Moreover, the EC50 in the assay with V79 was determined as 16 µM. Also, in assay [4], the SER is 1.
